From ChEMBL document CHEMBL4665780, “Synthesis of flutamide-conjugates” (Bioorg Med Chem Lett, 2020)

Assays:
K562 = assay: Anticancer activity against human K562 cells assessed as inhibition of cell growth incubated for 48 hrs by MTT assay; assay type: functional, cell-based; conditions: K562, 48 h
In short: (§1)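 MTT assay against a panel of human cancer lines (U-251 glioblastoma, PC-3 prostatic adenocarcinoma, K-562 chronic myelogenous leukemia, HCT-15 colorectal adenocarcinoma) and monkey kidney fibroblasts (COS-7). Cells were exposed to compounds for 48 h. IC50 (µM) came from MTT readings as the mean ± SD of two independent trials, each run in triplicate.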

COS-7 = assay: Anticancer activity against African green monkey COS7 cells assessed as inhibition of cell growth incubated for 48 hrs by MTT assay; assay type: cell-based; conditions: Chlorocebus aethiops, COS-7, 48 h; in short: as §1
HCT-15 = assay: Anticancer activity against human HCT-15 cells assessed as inhibition of cell growth incubated for 48 hrs by MTT assay; assay type: functional, cell-based; conditions: HCT-15, 48 h; in short: as §1
U-251 = assay: Anticancer activity against human U-251 cells assessed as inhibition of cell growth incubated for 48 hrs by MTT assay; assay type: functional, cell-based; conditions: U-251, 48 h; in short: as §1
PC-3 = assay: Anticancer activity against human PC-3 cells assessed as inhibition of cell growth incubated for 48 hrs by MTT assay; assay type: functional, cell-based; conditions: PC-3, 48 h; in short: as §1

Row | Structure (SMILES) | IC50 (K562) [µM] | IC50 (COS-7) [µM] | IC50 (HCT-15) [µM] | IC50 (U-251) [µM] | IC50 (PC-3) [µM]
1 | CCCCCCCCCCCCOc1cc(OCCCCCCCCCCCC)cc(C(=O)NCCN)c1 | > 1000 | > 1000 | > 1000 | > 1000 | > 1000
2 | CC(C)C(=O)N(CC(=O)NCCN)c1ccc([N+](=O)[O-])c(C(F)(F)F)c1 | 18 | 15.2 | > 100 | 24.1 | 20.1
3 | CCCCCCCCCCCCOc1cc(OCCCCCCCCCCCC)cc(C(=O)NCCNC(=O)CN(C(=O)C(C)C)c2ccc([N+](=O)[O-])c(C(F)(F)F)c2)c1 | 15.4 | > 1000 | 19.2 | 14.3 | 13.3
4 | CCCCCCCCCCCCOc1cc(OCCCCCCCCCCCC)cc(C(=O)OC)c1 | > 1000 | > 1000 | > 1000 | > 1000 | > 1000
5 | CCCCCCCCCCCCOc1cc(OCCCCCCCCCCCC)cc(C(=O)NCCN(CCC(=O)NCCNC(=O)CN(C(=O)C(C)C)c2ccc([N+](=O)[O-])c(C(F)(F)F)c2)CCC(=O)NCCNC(=O)CN(C(=O)C(C)C)c2ccc([N+](=O)[O-])c(C(F)(F)F)c2)c1 | 6.79 | > 1000 | 22.4 | 8.59 | 7.16
6 | COC(=O)CN(C(=O)C(C)C)c1ccc([N+](=O)[O-])c(C(F)(F)F)c1 | 14.1 | 12.1 | > 100 | 20.1 | 19.1
7 | CCCCCCCCCCCCOc1cc(OCCCCCCCCCCCC)cc(C(=O)NCCN(CCC(=O)OC)CCC(=O)OC)c1 | > 1000 | > 1000 | > 1000 | > 1000 | > 1000
8 | CC(C)C(=O)Nc1ccc([N+](=O)[O-])c(C(F)(F)F)c1 [FLUTAMIDE] | 29.2 | 51.5 | > 100 | 22.1 | 20.3
